Source: PMC7033594 (iScience, 2020)
Blank lines part the entries; values can stand above or below the molecule they belong to.

Experiments:
[1] = tested on: PLC activity; experiment: PLC activity in seedlings after ABA treatment; assay type: in vivo, Arabidopsis; settings: 50 μM ABA for 24 h
How it was run: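 Ten-day-old seedlings grown on MS agar were incubated 24 h in the dark in liquid half-strength MS with or without 50 µM ABA. PLC activity in seedling extracts was measured in triplicate with the EnzCheck direct PLC kit. Fluorescence was normalised to the kit's Bacillus cereus PC-PLC. Groups were compared by one-way ANOVA with Tukey's test.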

[2] = tested on: PI(4,5)P2 biosensor in Arabidopsis suspension cells; experiment: PI; assay type: cell-based; settings: 50 µM ABA for 24h
[3] = molecular target: T1, full-length AtTSPO (Arabidopsis thaliana, UniProt O82245); experiment: Microscale thermophoresis, PI; assay type: binding
T1 sequence (O82245 1-196): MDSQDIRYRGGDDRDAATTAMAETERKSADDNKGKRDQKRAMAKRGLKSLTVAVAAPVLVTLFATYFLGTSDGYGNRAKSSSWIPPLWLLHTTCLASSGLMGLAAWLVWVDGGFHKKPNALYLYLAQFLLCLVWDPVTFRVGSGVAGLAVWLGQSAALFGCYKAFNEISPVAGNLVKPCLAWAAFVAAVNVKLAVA
How it was run: (§1)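 Microscale thermophoresis used His-tag labelling with RED-tris-NTA. Full-length or N-terminally truncated 10His protein from yeast was titrated against a PI(4,5)P2 concentration gradient in 50 mM Tris pH 8.0, 200 mM NaCl, 10% glycerol, 2% DDM and protease inhibitors. Laser power was 10, 20 or 40%. Values are mean ± SD of three experiments, with Kd from non-linear regression.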

[4] = molecular target: T2, AtTSPO^ΔN (Arabidopsis thaliana, UniProt O82245); experiment: Microscale thermophoresis, PI; assay type: binding; settings: RED-tris-NTA label
T2 sequence (O82245 42-196): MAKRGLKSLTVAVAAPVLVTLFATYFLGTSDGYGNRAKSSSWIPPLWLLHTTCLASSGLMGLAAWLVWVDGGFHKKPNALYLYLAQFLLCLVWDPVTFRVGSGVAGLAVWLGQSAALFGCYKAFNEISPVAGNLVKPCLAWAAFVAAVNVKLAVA
How it was run: as §1

[5] = molecular target: T3, AtTSPO^Nter (Arabidopsis thaliana, UniProt O82245); experiment: NMR 1H-15N HSQC titration of AtTSPO^Nter with lipids; assay type: binding
T3 sequence (O82245 1-49): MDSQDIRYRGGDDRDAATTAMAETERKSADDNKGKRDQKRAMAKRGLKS

[6] = molecular target: T1, full-length AtTSPO; experiment: Protein-lipid overlay; assay type: binding
How it was run: (§2)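 Lipids were spotted on nitrocellulose and air-dried 1 h: PA from CHCl3, and PI3P, PI4P and PI(4,5)P2 from 2% DDM. Commercial PIP strips were also used. Membranes were blocked in 3% BSA in TBS-Tween, incubated with purified protein in blocking buffer for 3 h at room temperature, then probed with primary and HRP secondary antibodies and developed by ECL.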

[7] = molecular target: T3, AtTSPO^Nter; experiment: Protein-lipid overlay with purified AtTSPO N-terminal peptide; assay type: binding
How it was run: as §2

[8] = molecular target: mTSPO (Mus musculus, UniProt P50637); experiment: Protein-lipid overlay with purified mouse TSPO; assay type: binding
Sequence of mTSPO (P50637 whole entry): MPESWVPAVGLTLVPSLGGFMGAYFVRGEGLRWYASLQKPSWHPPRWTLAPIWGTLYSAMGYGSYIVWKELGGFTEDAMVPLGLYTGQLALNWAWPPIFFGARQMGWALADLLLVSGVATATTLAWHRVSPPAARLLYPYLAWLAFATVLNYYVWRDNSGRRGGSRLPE
How it was run: as §2

[9] = molecular target: T4, AtTSPO-PIP2;7 interaction (Arabidopsis thaliana, UniProt O82245); experiment: Microscale thermophoresis of YFP-PIP2; assay type: binding; settings: 50 μM lipid in trans
T4 sequence (O82245 1-196): T1 sequence (O82245 1-196)
T4 sequence (P93004 1-280 partner): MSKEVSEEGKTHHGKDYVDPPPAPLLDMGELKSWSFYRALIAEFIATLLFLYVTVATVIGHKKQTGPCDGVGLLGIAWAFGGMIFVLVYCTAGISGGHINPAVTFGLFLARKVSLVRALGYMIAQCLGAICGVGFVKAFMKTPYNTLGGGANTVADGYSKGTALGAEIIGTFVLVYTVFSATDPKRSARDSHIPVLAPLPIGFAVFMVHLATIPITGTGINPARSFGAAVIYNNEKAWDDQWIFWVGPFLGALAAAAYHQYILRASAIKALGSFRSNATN
How it was run: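 The aquaporin (mVenus-tagged YFP-PIP2;7) was a DDM-solubilised microsomal fraction from transgenic Arabidopsis seedlings. It was titrated against a range of AtTSPO concentrations, with 50 µM PI(4,5)P2, phosphatidylcholine, or no lipid added. Buffer was 50 mM Tris pH 8.0, 200 mM NaCl, 10% glycerol, 2% DDM. YFP was read through the green filter. Normalised data from three experiments (mean ± SD) were fitted by non-linear regression.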

[10] = molecular target: T1, full-length AtTSPO; experiment: Microscale thermophoresis, phosphatidic acid titrated against full-length AtTSPO; assay type: binding; settings: protein labeled with NT-647-NHS, non-linear fitting
How it was run: (§3)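 Microscale thermophoresis was run on a Monolith NT115. Lysine residues of yeast-derived full-length protein or bacterially expressed N-terminal peptide were labelled with NT-647-NHS. Labelled protein was titrated against a PA concentration gradient in 50 mM Tris pH 8.0, 200 mM NaCl, 10% glycerol, 2% DDM and protease inhibitors. LED power was 100%. Kd came from non-linear fitting of normalised fluorescence.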

[11] = molecular target: T5, N-terminal peptide (AtTSPO^Nter) (Arabidopsis thaliana, UniProt O82245); assay type: binding; settings: thermophoresis; peptide labeled with NT-647-NHS; non-linear fitting
T5 sequence (O82245 1-49): T3 sequence (O82245 1-49)
How it was run: as §3

[12] = molecular target: T2, AtTSPO^ΔN; experiment: Membrane-spotted PA gradient / PA pull-down with AtTSPO^ΔN; assay type: binding; settings: membrane-spotted gradient of PA
How it was run: as §2

Molecule: CC1=CC(=O)CC(C)(C)[C@@]1(O)/C=C/C(C)=C\C(=O)O [ABA, abscisic acid]
- effect on PLC activity ([1]; KO TSPO seedlings): no effect
- increase of PLC activity ([1]; OE TSPO seedlings): ~4 fold
- enhancement of PLC activity compared with untreated samples ([1]; WT seedlings): ~20%
- effect on PLC activity ([1]; seedlings overexpressing N-terminally truncated AtTSPO): no effect
- distribution of the PI(4,5)P2 biosensor [2]: partial redistribution of the PI(4,5)P2 biosensor from the PM to the cytosol

Molecule: phosphatidic acid [PA]
- Kd [10]: 2100 µM
- Kd [11]: 3300 µM
- binding to purified full-length AtTSPO [6]: bound
- binding to AtTSPO^ΔN [12]: could not bind

Molecule: phosphatidylcholine [PC]
- AtTSPO and Venus-PIP2;7 interaction [9]: no interaction

Molecule: phosphatidylserine [PS]
- binding to purified full-length AtTSPO [6]: bound

Further lines, with some results ahead:

- Kd [3]: 2300 ± 700 µM
- binding to AtTSPO^ΔN [4]: no binding was observed
- Kd [5]: ~150 µM
- binding to purified full-length AtTSPO [6]: could bind
- binding to N-terminal peptide of AtTSPO [7]: could bind
- binding to mTSPO [8]: did not bind
Molecule: CCCCCCCC/C=C\CCCCCCCC(=O)OC[C@H](COP(=O)(O)O[C@@H]1[C@H](O)[C@H](O)[C@@H](OP(=O)(O)O)[C@H](OP(=O)(O)O)[C@H]1O)OC(=O)CCCCCCC/C=C\CCCCCCCC [PI(4,5)P2, 1,2-dioleoyl-sn-glycero-3-phospho-(1’-myo-inositol-4’,5’-bisphosphate)]
- AtTSPO and Venus-PIP2;7 interaction [9]: clearly indicating a protein-protein interaction

- binding to purified full-length AtTSPO [6]: could bind
- binding to N-terminal peptide of AtTSPO [7]: could bind
- binding to mTSPO [8]: bind
Molecule: PI3P

- binding to purified full-length AtTSPO [6]: could bind
- binding to N-terminal peptide of AtTSPO [7]: could bind
Molecule: PI4P

- binding to purified full-length AtTSPO [6]: could bind
- binding to N-terminal peptide of AtTSPO [7]: could bind
Molecule: PI5P

- binding to purified full-length AtTSPO [6]: bound all tested PIs except PI(3,4)P2
Molecule: PI(3,4)P2
